Measurements gathered from unrelated publications.
Compare with care: the assays were run in different laboratories.
Cell line: NCI-H1299
Read-out: cell growth or viability

| SMILES | assay | setting | IC50 [µM] |
| --- | --- | --- | --- |
| COc1ccccc1/C=C/CNCC(O)COc1cccc2c1[nH]c1ccccc12 (centres unmarked) | CCK-8 | 72 h | 16.3 |
| CC(C)C[C@H](NC(=O)[C@H](Cc1ccccc1)NC(=O)c1cnccn1)B(O)O | ATP luminescence | – | 0.0099 |
| OCc1cn(Cc2ccc(Cl)cc2)c2ccccc12 | SRB | 72 h | ≥ 13 |
| C/C(=N\O)c1ccc(-c2ccc(O)c(C)c2)c(Cl)c1O | MTT | 48 h | 30.3 |
| OCc1cn(Cc2cccc(Cl)c2)c2ccccc12 | SRB | 72 h | ≥ 13 |
| COc1ccccc1/C=C/CNCC(O)COc1ccc2ncccc2c1 (centres unmarked) | CCK-8 | 72 h | > 100 |
| COc1cc(Nc2nccc(-c3cnn4nc(OC)ccc34)n2)cc(C(F)(F)F)c1 | ATP luminescence | – | 0.26 |
| C/C(=N\O)c1ccc(-c2ccc(O)c(Cl)c2)c(Cl)c1O | MTT | 48 h | 45.8 |
| COc1cc2c(Nc3ccc(NC(=O)c4ccccc4)cc3)ncnc2cc1OCCCN1CCOCC1 | MTS | 48 h | 1.1 |
| COc1ccccc1/C=C/CNCC(O)COc1cccc2ncccc12 (centres unmarked) | CCK-8 | 72 h | 36.6 |
| O=c1[nH]cc(S(=O)(=O)Nc2cccc(-c3nnc(-c4cccc(Cl)c4)o3)c2)c(=O)[nH]1 | MTT | 24 h | 27.6 |
